Converted amounts (≈) assume the structure as drawn.
What was measured:
[1] = tested on: Tobacco mosaic virus; experiment: Inhibition of Tobacco mosaic virus (TMV) infection in Nicotiana glutinosa assessed as infection inhibition rate at 30 ug/ml after 3 to 4 days by half-leaf method; format: functional
Outline: (§1)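 Half-leaf protective assay on Nicotiana glutinosa local-lesion host at the 4–5 leaf stage. TMV U1, purified and diluted to 30 μg/mL in 0.01 M PBS, was mixed with compound solution (DMSO stock diluted in water) for 30 min. The mix was rubbed onto the left leaf half, with virus plus DMSO on the right half. Local lesions were counted 3–4 days later; three repetitions.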

[2] = tested on: Tobacco mosaic virus; experiment: Inhibition of Tobacco mosaic virus (TMV) infection in Nicotiana glutinosa at 200 ug/ml after 3 to 4 days by half-leaf method; format: functional
Outline: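 Curative half-leaf test on N. glutinosa. Leaves were mechanically inoculated with purified TMV U1 (30 μg/mL). After 2 h, compound (DMSO stock in water) was applied to the left half and DMSO to the right half. Lesions were counted after 3–4 days. Values are mean ± SD, n = 3.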

[3] = tested on: Tobacco mosaic virus; experiment: Inhibition of Tobacco mosaic virus (TMV) infection in Nicotiana tabacum cv. K326 at 30 ug/ml by DAS-ELISA method; format: functional
Outline: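 Leaf-disk test in N. tabacum cv. K326. Leaves were inoculated with TMV (30 μg/mL), and 1 cm disks were cut after 72 h. Disks were floated on compound, DMSO (negative) or mock solutions at 28 °C for 48 h. Virus in disks was measured by DAS-ELISA at OD405 against a TMV standard curve (0.23–3.75 μg/mL). Inhibition = (1 − treated/negative-control TMV) × 100%.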

[4] = tested on: Tobacco mosaic virus; experiment: Inhibition of Tobacco mosaic virus (TMV) infection in Nicotiana glutinosa assessed as infection inhibition rate at 15 ug/ml after 3 to 4 days by half-leaf method; format: functional; outline: as §1
[5] = tested on: Tobacco mosaic virus; experiment: Inhibition of Tobacco mosaic virus (TMV) infection in Nicotiana glutinosa assessed as infection inhibition rate at 20 ug/ml after 3 to 4 days by half-leaf method; format: functional; outline: as §1
[6] = tested on: Tobacco mosaic virus; experiment: Inhibition of Tobacco mosaic virus (TMV) infection in Nicotiana glutinosa assessed as infection inhibition rate at 25 ug/ml after 3 to 4 days by half-leaf method; format: functional; outline: as §1
[7] = tested on: Tobacco mosaic virus; experiment: Inhibition of Tobacco mosaic virus (TMV) infection in Nicotiana glutinosa assessed as infection inhibition rate at 10 ug/ml after 3 to 4 days by half-leaf method; format: functional; outline: as §1
[8] = tested on: Tobacco mosaic virus; experiment: Inhibition of Tobacco mosaic virus (TMV) infection in Nicotiana glutinosa after 3 to 4 days by half-leaf method; format: functional, organism-based; outline: as §1
[9] = tested on: Tobacco mosaic virus; experiment: Inhibition of Tobacco mosaic virus (TMV) infection in Nicotiana glutinosa assessed as infection inhibition rate at 5 ug/ml after 3 to 4 days by half-leaf method; format: functional; outline: as §1

| SMILES | inhibition at 30 µg/mL [1] [%] | inhibition at 200 µg/mL [2] [%] | inhibition at 30 µg/mL [3] [%] | inhibition at 15 µg/mL [4] [%] | inhibition at 20 µg/mL [5] [%] | inhibition at 25 µg/mL [6] [%] | inhibition at 10 µg/mL [7] [%] | IC50 [8] [mg/L] | inhibition at 5 µg/mL [9] [%] |
| --- | --- | --- | --- | --- | --- | --- | --- | --- | --- |
| CC(=O)O[C@H]1C[C@@H](OC(C)=O)[C@@]2(C)CO[C@H]3[C@@H](O)[C@@]4(C)C5=CC[C@@H](c6ccoc6)[C@]5(C)CC[C@@H]4[C@]1(C)[C@@H]32 [DIACETYLVILASININ] | 14.6 | 17.2 |  |  |  |  |  |  |  |
| C=C1[C@@H]([C@@]2(C)C=CC(=O)O[C@](C)(COC(C)=O)[C@@H]2CC(=O)OC)[C@@H](OC=O)[C@H](OC(=O)[C@H](O)[C@H](C)CC)[C@@]2(C)[C@@H](c3ccoc3)C[C@H]3O[C@]132 [MOMBASOL] | 25.9 | 27.7 | 39.3 |  |  |  |  |  |  |
| CCC(C)C(O)C(=O)O[C@H]1C[C@H]2[C@](C)(C3=CC[C@@H](c4ccoc4)[C@@]31C)[C@H](OC(C)=O)C[C@H]1C(C)(C)OC(=O)C[C@H](OC(C)=O)[C@@]12C (stereo partly specified) [MUNRONOID K] | 51.9 | 55.6 | 67.2 | 28.6 | 38.7 | 45.7 | 18.7 | 28.3 (≈ 44 µM) | 6.5 |
| CC(=O)O[C@H]1C[C@H]2[C@](C)(C3=CC[C@@H](c4ccoc4)[C@@]31C)[C@H](OC(C)=O)C[C@H]1C(C)(C)OC(=O)C[C@H](OC(C)=O)[C@@]12C [MUNRONOID L] | 47.7 | 34.6 | 54.4 | 25.7 | 35.8 | 43.9 | 15.3 | 34.6 (≈ 60.6 µM) | 4.4 |
| CC(=O)O[C@H]1C[C@H]2[C@](C)(C3=CC[C@@H](c4ccoc4)[C@@]31C)[C@H](OC(=O)C=C(C)C)C[C@H]1C(C)(C)OC(=O)C[C@H](OC(C)=O)[C@@]12C [MUNRONOID M] | 45.4 | 29.3 | 45.7 | 22.6 | 33.5 | 42.9 | 11.5 | 37 (≈ 60.6 µM) |  |
| C/C=C(\C)C(=O)O[C@H]1C[C@@H](OC(C)=O)[C@@]2(C)CO[C@H]3[C@@H](O)[C@@]4(C)C5=C[C@@H](O)[C@@H](c6ccoc6)[C@]5(C)[C@@H](OC)C[C@@H]4[C@]1(C)[C@@H]32 [MUNRONOID N] | 52 | 24.5 | 30.2 | 26.4 | 37.9 | 44.6 | 16.5 | 27.9 (≈ 46.6 µM) | 8.3 |
| C=C1[C@@H]([C@@]2(C)C=CC(=O)OC(C)(C)[C@@H]2CC(=O)OC)[C@@H](OC(C)=O)[C@H](OC(C)=O)[C@@]2(C)[C@H](C3=CC(=O)OC3)C[C@H]3O[C@]132 [MUNRONOID O] | 64.2 | 50.2 | 64.2 | 33.4 | 42.8 | 51.4 | 24.6 | 22.2 (≈ 37.8 µM) | 11.2 |
| CNCC(=O)N[C@@H](CO)C(=O)N[C@H]1[C@H](O)[C@@H](O)[C@H](n2ccc(N)nc2=O)O[C@@H]1C(N)=O [NINGNANMYCIN] | 42.6 | 42.1 | 56.5 | 30.3 | 32.1 | 38.3 | 25 | 52.1 (≈ 117 µM) |  |
| C=C1[C@@H]([C@@]2(C)C=CC(=O)OC(C)(C)[C@@H]2CC(=O)OC)[C@@H](OC(C)=O)[C@H](OC(C)=O)[C@@]2(C)[C@@H](c3ccoc3)C[C@H]3O[C@]132 [NYMANIA] | 58 | 39.2 | 55.4 | 29.8 | 40.2 | 49.8 | 19.6 | 22.3 (≈ 39.1 µM) | 8.3 |

From ChEMBL document CHEMBL3045523, “The limonoids and their antitobacco mosaic virus (TMV) activities from Munronia unifoliolata Oliv” (J Agric Food Chem, 2012)
